The values that follow come from ChEMBL document CHEMBL4725436, “Gibberellin JRA-003: A Selective Inhibitor of Nuclear Translocation of IKKα” (ACS Med Chem Lett, 2020).

A short description of series [1]: Selectivity index, ratio of IC50 for human Hs895SK cells to EC50 for human HCC1599 cells measured after 24 hrs by CellTiter-Glo luminescent assay. It is filed as toxicity. Particulars: Hs895SK cells (IC50) versus HCC1599 cells (EC50). The essentials: (§1)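 High-throughput viability screen of test agents across a panel of 22 cancerous and noncancerous human cell lines. Viability was read by CellTiter-Glo luminescence.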
Background: ATP-based viability assays read luminescence as a measure of living cells.

The subject of series [2] is SUD4. The series can be described thus: Cytotoxicity against human SU-DHL-4 cells assessed as reduction in cell viability measured after 24 hrs by CellTiter-Glo luminescent assay. It counts as functional, cell-based. As to conditions: SU-DHL-4, 24 h. The essentials: as §1
Series [3] deals with HEK-293T. The series can be described thus: Inhibition of IKKalpha/IKKbeta in human HEK293T cells transfected with firefly luciferase gene assessed as inhibition of NF-kappaB signalling at 10 uM by luciferase reporter gene assay. It is filed as cell-based.
A short description of series [4]: Selectivity index, ratio of IC50 for human Hs578Bst cells to EC50 for human RC-K8 cells measured after 24 hrs by CellTiter-Glo luminescent assay. It is filed as toxicity. As to conditions: Hs578Bst cells (IC50) versus RC-K8 cells (EC50). The essentials:
as §1

The subject of series [5] is HCC1599. The series can be described thus: Cytotoxicity against human HCC1599 cells assessed as reduction in cell viability measured after 24 hrs by CellTiter-Glo luminescent assay. As to conditions: HCC1599, 24 h. It counts as functional, cell-based. The procedure, abridged:
as §1

The subject of series [6] is CA46. The series can be described thus: Cytotoxicity against human CA46 cells assessed as reduction in cell viability measured after 24 hrs by CellTiter-Glo luminescent assay. As to conditions: CA46, 24 h. It is filed as functional, cell-based. The procedure, abridged: as §1
The target of series [7] is T1, Inhibitor of nuclear factor kappa-B kinase subunit beta (Homo sapiens) (UniProt O14920).
T1 sequence (whole entry): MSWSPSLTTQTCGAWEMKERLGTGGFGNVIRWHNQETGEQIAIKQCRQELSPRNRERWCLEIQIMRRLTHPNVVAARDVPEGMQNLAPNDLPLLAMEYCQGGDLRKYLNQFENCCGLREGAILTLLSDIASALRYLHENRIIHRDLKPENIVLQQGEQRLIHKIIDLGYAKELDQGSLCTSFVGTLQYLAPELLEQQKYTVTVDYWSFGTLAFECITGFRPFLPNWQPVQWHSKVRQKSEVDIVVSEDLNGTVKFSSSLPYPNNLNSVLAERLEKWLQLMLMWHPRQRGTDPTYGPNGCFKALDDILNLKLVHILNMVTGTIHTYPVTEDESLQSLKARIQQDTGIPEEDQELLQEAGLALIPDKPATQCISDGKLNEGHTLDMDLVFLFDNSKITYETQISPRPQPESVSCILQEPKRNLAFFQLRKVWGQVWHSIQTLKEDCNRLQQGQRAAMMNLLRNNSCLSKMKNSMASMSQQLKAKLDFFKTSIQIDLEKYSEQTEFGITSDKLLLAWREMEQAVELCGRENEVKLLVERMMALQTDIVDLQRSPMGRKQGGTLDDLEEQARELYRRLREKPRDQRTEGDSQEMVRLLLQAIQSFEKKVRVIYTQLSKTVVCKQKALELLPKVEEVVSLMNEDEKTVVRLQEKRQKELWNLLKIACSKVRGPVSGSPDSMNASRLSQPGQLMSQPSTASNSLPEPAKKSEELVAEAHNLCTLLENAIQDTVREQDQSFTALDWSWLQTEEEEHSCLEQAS
The series can be described thus: Inhibition of JRA-031 binding to IKKbeta in TNF-alpha-stimulated human HEK293T cells at 1 uM pretreated with compound for 1 hr followed by labeling with JRA-031 for 1 hr followed by stimulation with TNF-alpha for 1 hr by pull down based mass spectrometry. It is filed as cell-based. As to conditions: HEK-293T.

The source made the active and inactive calls. The calls are words filed in the database; no cut-off is given here.

What is called EC50 is the concentration needed to bring the measured effect to its halfway point. A word on the inhibition: it is the percentage by which the read-out fell short of the control. For the compound `C=C1C[C@]23C[C@@]1(O)CC[C@H]2[C@@]12C=CC(=O)[C@@](C)(C(=O)O1)[C@H]2[C@@H]3C(=O)OC`, the selectivity ratio at 24 h in series [1] and in series [4] was 500 throughout. Further, the concentration for a half-maximal effect (EC50) in series [2] was below 40 nM; in series [5] it was 150 nM; in series [6], below 40 nM. In addition, in series [3], the inhibition is 100%. In series [7], the inhibition entry is “Active”.
